XBP1 UPR activ – activators of adaptive arm of unfolded protein response (XBP1) | CHO-XBP1 luciferase reporter, IRE1-XBP1 UPR activation, luminescence; percent of tunicamycin response, DMSO as zero | activation, % at 20 µM | 330,000 compounds, 0.33% hits;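 active means versus positive control, 20 µM dose yields 30% or more activation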;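 further: 100% = tunicamycin at 10 µg/mL and 0% = DMSO only wells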
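Material: IRE1-XBP1 luciferase reporter CHO line / Quantity: one thousand reporter cells per well / Buffer or medium: F12 with 10% serum / Compound: 20 µM single concentration, DMSO 1% / Times: 6 h treatment, 37 °C / Detection: Steady-Glo luciferase glow luminescence, 10 min after reagent addition / Benchmarks: tunicamycin high, DMSO low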
VLA-4 inh – inhibition in a human VLA-4 binding assay; AID 2557; VLA-4 expressing cells, ligand binding flow cytometry; 330,000 compounds, 0.2% hits; inhibition, % (about 7 µM as worked out from the volumes in the protocol); P13612; in the data active means inhibition above about 50%
CHOP inh – CHOP inhibition in unfolded protein response; CHO-K1 CHOP-promoter luciferase, tunicamycin-induced, 15-18 h; inhibition, % at 10 µM; 220,000 compounds, 3.8% hits; AID 2732;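 active means compounds that reduced the stress-induced luciferase reporter signal by more than about 70% of percent inhibition, limit read from the data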;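 further: 0% = tunicamycin plus vehicle and 100% = wells without tunicamycin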
CHOP UPR activ – activators of apoptotic arm of unfolded protein response (CHOP); 330,000 compounds, 0.34% hits; AID 449763; activation, % at 10 µM; CHO-CHOP luciferase reporter, UPR activation, luminescence; percent of tunicamycin response over DMSO baseline;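 active means at 10 µM dose, activation of 40% or more, normalized to positive control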;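 further: 100% = tunicamycin at 10 µg/mL and 0% = DMSO alone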
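measured by = luciferase luminescence | assay system = CHO-CHOP cells, stable luciferase reporter of PERK-eIF2a-CHOP signalling | amount = 500 reporter cells seeded per well | timing = 6 h compound exposure at 37 °C after overnight seeding | controls = positive tunicamycin 10 µg/mL, negative DMSO alone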
B2AR ag – human beta-2 adrenergic receptor agonism by FAP. 340,000 compounds, 0.43% hits. response, % (no concentration beside the values). Am2.2-beta2AR cells, FAP receptor internalization, flow cytometry. AID 504454;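 active means response above a set limit, near 3 SD of response in nonfluorescent compounds, cut at about 42% in these data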
Target sequence (P07550 whole entry, looked up): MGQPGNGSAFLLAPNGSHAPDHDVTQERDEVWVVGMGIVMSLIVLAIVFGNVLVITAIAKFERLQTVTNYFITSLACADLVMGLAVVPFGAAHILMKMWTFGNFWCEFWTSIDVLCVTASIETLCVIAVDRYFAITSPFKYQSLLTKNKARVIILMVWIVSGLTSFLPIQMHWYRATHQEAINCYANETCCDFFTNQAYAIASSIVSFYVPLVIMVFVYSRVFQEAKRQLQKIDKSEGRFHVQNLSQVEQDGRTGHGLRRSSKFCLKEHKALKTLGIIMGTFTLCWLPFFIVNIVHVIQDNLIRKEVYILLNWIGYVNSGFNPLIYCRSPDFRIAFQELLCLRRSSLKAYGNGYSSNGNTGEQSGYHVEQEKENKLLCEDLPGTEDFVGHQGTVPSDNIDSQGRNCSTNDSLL
The depositor's hits bear a star; nt = not tested or not shown. This excerpt belongs to a sample that is enriched for hits.

SMILES | XBP1 UPR activ | VLA-4 inh | CHOP inh | CHOP UPR activ | B2AR ag
Cc1cccc(Oc2ccc(NC(=O)c3ccccc3C(=O)O)cc2)c1C | -2 | 1 | 8 | -1 | 17
CNC(=S)Nc1cc(C(F)(F)F)ccc1Cl | -2 | 12 | -5 | -2 | 1
Cc1ccc2nc(-c3cccc(N)c3)[nH]c2c1 | -4 | -5 | nt | -3 | 12
O=C(Nc1nc2cc3c(cc2s1)OCCO3)C1=COCCO1 | -6 | -3 | 94* | -10 | 22
CC(C)=CCC/C(C)=C/C=N/NC(=O)c1cccc([N+](=O)[O-])c1 | -4 | -7 | 89* | -1 | 1
Cc1nn(S(=O)(=O)c2ccccc2)c(C)c1Sc1ccc([N+](=O)[O-])cc1 | -2 | 9 | 80* | 3 | 7
CC(=O)Nc1ccc(S(=O)(=O)NCc2ccc(C)cc2)cc1 | 0 | -1 | 76* | -1 | -1
Cc1ccnc(NC(=O)c2ccc([N+](=O)[O-])s2)c1 | -2 | -3 | nt | 6 | -2
CCc1ccc2[nH]c(=O)c(C(c3nnnn3CC3CCCO3)N3CCCc4ccccc43)cc2c1 (centres undefined) | 2 | 11 | 84* | 3 | 2
O=C1CSC2=NCN(c3ccc4c(c3)OCO4)CN12 | -1 | -8 | 94* | 1 | 4
O=C1N(Cc2ccc(F)cc2Cl)c2ccccc2C12OCCCO2 | 8 | 0 | 80* | 1 | 7
CNc1nnc(-c2cc3cc(Cl)ccc3oc2=O)s1 | 3 | -1 | 78* | 7 | -5
CCC1(C(=O)c2ccc(Cl)cc2)C2c3ccccc3OC(=O)C21C(=O)Nc1ccccc1 (centres undefined) | -3 | 0 | 78* | 1 | 12
CN(C(=O)CSc1nnnn1C)C1(C#N)CCCCC1 | 2 | 7 | nt | 0 | 6
CCCCc1ccc(NC(=O)COc2ccc(C(=O)Nc3ccccc3OCC)cc2)cc1 | 3 | 11 | 82* | 8 | -2
C=CCc1c(C)nc2c(-c3ccccc3)cnn2c1N1CCOCC1 | nt | -3 | nt | nt | -17
Clc1nnc(N/N=C/c2ccccc2)c2ccccc12 | 2 | 9 | 75* | 1 | -8
CN1CCN(CCNC(=O)c2ccc3nc(-c4ccc(F)cc4)c(-c4ccc(F)cc4)nc3c2)CC1 | 3 | 4 | nt | 0 | 19
COC(=O)C1=C(CSCc2ccccc2)NC(=O)NC1c1cc(C)ccc1C (centres undefined) | -1 | 8 | 36 | -1 | 8
O=C(COC(=O)C12CC3CC(CC(O)(C3)C1)C2)Nc1ccc(OC(F)F)cc1 | 0 | nt | nt | 2 | 3
O=C(Nc1ccc(Br)cc1)c1cccc(S(=O)(=O)Nc2ccccn2)c1 | -3 | 16 | nt | 0 | -1
Clc1ccc(OCc2nn3c(C4CCCCC4)nnc3s2)c(Cl)c1 | 2 | -3 | 87* | -1 | -9
CC(=O)Oc1ccc(/C=N/NS(=O)(=O)c2ccc(C)cc2)c(OC(C)=O)c1 | -7 | 13 | nt | 1 | 4
Cc1ccc(C(=O)Nc2ccc(C(=O)N/N=C/c3c[nH]c4ccccc34)cc2)cc1 | -2 | 10 | -18 | 3 | 25
Cc1ccc(Cl)c(OC(=O)C2CSC3(C)CCC(=O)N23)c1 (centres undefined) | 5 | 5 | nt | 4 | 1
SMILES | XBP1 UPR activ | VLA-4 inh | CHOP inh | CHOP UPR activ | B2AR ag
CC(=O)N1CCN(C(=S)NCc2ccccc2)CC1 | -1 | 54* | 11 | 1 | -11
S=C(NCCC1=CCCCC1)Nc1ccc(Cl)cc1 | -1 | 6 | 81* | 4 | -15
CC(=O)SC1CC2=CC(=O)CC[C@]2(C)C2CC[C@@]3(C)C(CC[C@@]34CCC(=O)O4)C12 (some centres undefined) | nt | nt | 3 | nt | nt
Nc1nc(SCC(=O)Nc2ccc([N+](=O)[O-])cc2)[nH]c(=O)c1NC(=O)c1ccc(Br)cc1 | -1 | 4 | nt | -1 | 4
O=C(Cn1nc(-c2ccccc2)oc1=O)OCC(=O)c1ccc(F)c(F)c1 | -1 | 43 | nt | 0 | -5
CC1COCC(C)N1C1=C(Cl)C(=O)c2ccccc2C1=O (centres undefined) | nt | nt | nt | nt | 81*
COc1ccc(S(=O)(=O)N2CCOCC2)cc1NC(=O)CCCOc1ccccc1 | 1 | 1 | nt | 1 | -2
CCOC(=O)c1c(C)n(C)c2cc(-c3ccc(C)cc3)c(O)cc12 | 0 | 9 | 81* | 0 | 1
CC(C)CC(=O)CN1C(=O)C2(OCCO2)c2ccccc21 | -1 | -1 | 75* | -2 | 7
COc1ccc(OC)c(NC(=O)Cc2ccc(NC3=NC4CS(=O)(=O)CC4S3)cc2)c1 (centres undefined) | -1 | 32 | nt | 0 | 0
O=[N+]([O-])c1cc(S(=O)(=O)N2CCCCCC2)ccc1F | nt | 45 | 2 | nt | 50*
CC(C)(C)C1CCC2(CC1)C(C#N)=C(SCC(=O)NC1CCCCC1)NC(=O)C2C#N (centres undefined) | 1 | 11 | 81* | -3 | -2
CCc1c(C)sc2nc(SCC(=O)Nc3cc(C)on3)n(CCOC)c(=O)c12 | -5 | 6 | 78* | 2 | -3
CCCOc1ccc(N2C(=O)CC(N(CCCO)C(=O)CC)C2=O)cc1 (centres undefined) | -2 | 9 | 8 | 0 | -3
Cc1ccc(C(C)C)cc1OCC(=O)N1CCN(C(=O)c2ccco2)CC1 | 2 | 16 | nt | 1 | -3
O=C(O)c1cccc(-n2sc3ccccc3c2=O)c1 | -4 | -13 | nt | 8 | -1
Cc1ccc(CSC(Nc2ccc(F)cc2)=C(C#N)C#N)cc1 | -1 | 22 | 76* | 4 | 8
CCC(=O)N1CCN(c2ccc(Cl)cc2NC(=O)Cc2ccc(Cl)cc2)CC1 | -1 | 3 | 80* | -2 | -5
O=C(/C(Cl)=C/Nc1ccc(Br)cn1)C(F)(F)F | 8 | -6 | 87* | 1 | -1
Cc1cc2c3c(c1)C(C)CC(C)(C)N3C(=O)C2=O (centres undefined) | 9 | 23 | -19 | 0 | 13
O=C(c1ccccc1)c1cc(-c2ccccc2)on1 | -11 | -1 | 93* | -7 | 3
CC(C)(C)NC(=O)NC(=O)COC(=O)COc1ccc2c(c1)CCC2 | -2 | 15 | 85* | -1 | -4
CCCCCCOc1ccc(N2C(=O)CC(S/C(N)=N/N=C(\C)c3cccs3)C2=O)cc1 (centres undefined) | 0 | -4 | 88* | -1 | 1
